Source: ChEMBL document CHEMBL5724801, “EUbOPEN Chemogenomics Library - Multiplex” (2024)
Where “and” joins values, the source holds several entries; their conditions need not be identical. Equal values may be shown once.

Tested on: HEK-293T
Assay: Multiplex assay against HEK293T
Assay type: toxicity, cell-based
Conditions: human
Method in brief: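 At seeding, live cells were stained with Hoechst33342, BioTracker Green Microtubule Cytoskeleton Dye, MitoTracker Red and Annexin V Alexa Fluor 680. After compound addition they were imaged on a CQ1 microscope at 37°C and 5% CO2, and CellPathfinder machine-learning gating sorted them into Hoechst high-intensity objects or normal cells, with normal cells further split into healthy, pyknosed or fragmented nuclei and pyknosed cells into mitotic or apoptotic. Tubulin, mitochondrial-mass and membrane-permeability phenotypes are given as per cents of cells with healthy nuclei.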

[1] = 12 h, 1 µM, compound concentration 1 uM
[2] = 12 h, 10 µM, compound concentration 10 uM
[3] = 24 h, 1 µM, compound concentration 1 uM
[4] = 24 h, 10 µM, compound concentration 10 uM
[5] = 48 h, 1 µM, compound concentration 1 uM
[6] = 48 h, 10 µM, compound concentration 10 uM

## Cc1cc(O)c(-c2ccc([C@@H](C)CN(C)C)cc2)c2c1[nH]c(=O)c1sccc12
[1]
  Population Membrane Permeable-Phenotype (%): 0% and 1% and 7.14%
  Population Mitotic Cells (%): 88.89% [middle of 4 runs]
  Population Normal (%): 72% and 71% and 100%
  Population Tubulin-Different-Phenotype (%): 74% [middle of 4 runs]
  Total Cell Count: 209 and 207 and 208 and 140
[2]
  Population Fragmented Nuclei (%): 6% and 7% and 2.23% and 0.71%
  Population Membrane Permeable-Phenotype (%): 0% and 2.04% and 9.09%
  Population Mitotic Cells (%): 62.79% [middle of 4 runs]
  Population Normal (%): 58% and 71% and 100%
  Population Pyknosed Nuclei (%): 75.89% [middle of 4 runs]
  Population Tubulin-Different-Phenotype (%): 60% and 72% and 75.51% and 63.64%
  Total Cell Count: 268 and 195 and 224 and 141
[3]
  Population Apoptotic (%): 65% and 68% and 44.06% and 39.32%
  Population Fragmented Nuclei (%): 9% and 2.63% and 2.94%
  Population Hoechst High Intensity Objects (%): 21% and 1.72% and 0%
  Population Membrane Permeable-Phenotype (%): 0% and 6.67%
  Population Mitochondria Different-Phenotype (%): 89% [middle of 4 runs]
  Population Mitotic Cells (%): 34% and 31% and 55.94% and 60.68%
  Population Normal (%): 78% and 98.28% and 100%
  Population Tubulin-Different-Phenotype (%): 67% [middle of 4 runs]
  Total Cell Count: 230 and 205 and 232 and 136
[4]
  Population Apoptotic (%): 73% and 85% and 61.29% and 65.71%
  Population Fragmented Nuclei (%): 8% and 7% and 0.96% and 1.33%
  Population Membrane Permeable-Phenotype (%): 1.92% [middle of 4 runs]
  Population Mitochondria Different-Phenotype (%): 92% [middle of 4 runs]
  Population Mitotic Cells (%): 34.29% [middle of 4 runs]
  Population Normal (%): 63% and 74% and 99.52% and 100%
  Population Tubulin-Different-Phenotype (%): 70% and 80% and 96.15% and 62.5%
  Total Cell Count: 290 and 203 and 210 and 150
[5]
  Population Apoptotic (%): 86% and 69% and 73.55% and 70.43%
  Population Hoechst High Intensity Objects (%): 24% [middle of 4 runs]
  Population Membrane Permeable-Phenotype (%): 0%
  Population Mitochondria Different-Phenotype (%): 90% and 96% and 92% and 88.89%
  Population Mitotic Cells (%): 29.57% [middle of 4 runs]
  Population Normal (%): 75% and 74% and 99.03% and 100%
  Population Tubulin-Different-Phenotype (%): 76% and 70% and 42.67% and 77.78%
  Total Cell Count: 249 and 212 and 206 and 135
[6]
  Population Apoptotic (%): 86% and 87% and 92.81% and 91.73%
  Population Fragmented Nuclei (%): 13% [middle of 4 runs]
  Population Membrane Permeable-Phenotype (%): 1% and 0% and 1.56%
  Population Mitochondria Different-Phenotype (%): 92% and 100% and 87.5%
  Population Mitotic Cells (%): 13% and 12% and 7.19% and 8.27%
  Population Normal (%): 59% and 65% and 99.52% and 100%
  Population Tubulin-Different-Phenotype (%): 54% and 73% and 90.62% and 87.5%
  Total Cell Count: 223 [middle of 4 runs]

## Cn1cnc(-c2cnc(O[C@H]3CCN(C(=O)Cc4ccc(OC(F)(F)F)cc4)C[C@H]3F)c(C(N)=O)c2)c1
[1]
  Population Hoechst High Intensity Objects (%): 0.47% and 4.71%
  Population Mitotic Cells (%): 91.23% and 91.04%
  Population Normal (%): 99.53% and 95.29%
  Population Pyknosed Nuclei (%): 40.24% and 73.63%
  Total Cell Count: 191
[2]
  Population Hoechst High Intensity Objects (%): 0.68% and 0.69%
  Population Mitotic Cells (%): 87.04% and 85.37%
  Population Normal (%): 99.32% and 99.31%
  Population Pyknosed Nuclei (%): 55.29% and 86.01%
  Total Cell Count: 144
[3]
  Population Healthy Nuclei (%): 76.21% and 29.41%
  Population Hoechst High Intensity Objects (%): 0.45% and 3.61%
  Population Mitotic Cells (%): 88.44% and 91.13%
  Population Normal (%): 99.55% and 96.39%
  Population Pyknosed Nuclei (%): 22.27% and 66.31%
[4]
  Population Hoechst High Intensity Objects (%): 0.8% and 0%
  Population Mitotic Cells (%): 68.57% and 83.33%
  Population Normal (%): 99.2% and 100%
  Population Pyknosed Nuclei (%): 37.84% and 76.43%
  Total Cell Count: 373 and 157
[5]
  Population Healthy Nuclei (%): 86.49% and 68.91%
  Population Hoechst High Intensity Objects (%): 0% and 0.42%
  Population Mitotic Cells (%): 89.54% and 83.58%
  Population Normal (%): 100% and 99.58%
  Population Pyknosed Nuclei (%): 10.34% and 28.15%
[6]
  Population Healthy Nuclei (%): 80.81% and 60.93%
  Population Hoechst High Intensity Objects (%): 0% and 2.27%
  Population Mitotic Cells (%): 82.61% and 79.27%
  Population Normal (%): 100% and 97.73%
  Population Pyknosed Nuclei (%): 16.11% and 38.14%

## CC/C(=C(\c1ccc(O)cc1)c1ccc(OCCN(C)C)cc1)c1ccccc1 [AFIMOXIFENE]
[1]
  Population Apoptotic (%): 6.54% and 11.93%
  Population Fragmented Nuclei (%): 0.55% and 3.45%
  Population Healthy Nuclei (%): 57.18% and 21.38%
  Population Hoechst High Intensity Objects (%): 0.28% and 0%
  Population Membrane Permeable-Phenotype (%): 0.48% and 0%
  Population Mitochondria Different-Phenotype (%): 43.96% and 29.03%
  Population Mitotic Cells (%): 93.46% and 88.07%
  Population Normal (%): 99.72% and 100%
  Population Pyknosed Nuclei (%): 42.27% and 75.17%
  Total Cell Count: 363 and 145
[2]
  Population Apoptotic (%): 25.32% and 29.82%
  Population Fragmented Nuclei (%): 2.69% and 7.52%
  Population Hoechst High Intensity Objects (%): 0%
  Population Mitochondria Different-Phenotype (%): 25.19% and 44.44%
  Population Mitotic Cells (%): 74.68% and 70.18%
  Population Normal (%): 100%
  Population Pyknosed Nuclei (%): 53.2% and 85.71%
  Population Tubulin-Different-Phenotype (%): 8.4% and 22.22%
  Total Cell Count: 297 and 133
[3]
  Population Apoptotic (%): 8.84% and 19.33%
  Population Fragmented Nuclei (%): 1.87% and 0.54%
  Population Healthy Nuclei (%): 75.2% and 35.48%
  Population Hoechst High Intensity Objects (%): 0%
  Population Membrane Permeable-Phenotype (%): 1.45% and 3.03%
  Population Mitochondria Different-Phenotype (%): 15.56% and 16.67%
  Population Mitotic Cells (%): 91.16% and 80.67%
  Population Normal (%): 100%
  Population Pyknosed Nuclei (%): 22.93% and 63.98%
  Population Tubulin-Different-Phenotype (%): 15.56% and 13.64%
[4]
  Population Apoptotic (%): 49.01% and 63.64%
  Population Fragmented Nuclei (%): 2.59% and 6.2%
  Population Hoechst High Intensity Objects (%): 0%
  Population Membrane Permeable-Phenotype (%): 0.44% and 4.55%
  Population Mitochondria Different-Phenotype (%): 40.44% and 36.36%
  Population Mitotic Cells (%): 50.99% and 36.36%
  Population Normal (%): 100%
  Population Pyknosed Nuclei (%): 39.12% and 76.74%
  Population Tubulin-Different-Phenotype (%): 28.44% and 27.27%
  Total Cell Count: 386 and 129
[5]
  Population Apoptotic (%): 7.69% and 13.19%
  Population Fragmented Nuclei (%): 1.84% and 1.61%
  Population Healthy Nuclei (%): 85.71% and 61.85%
  Population Hoechst High Intensity Objects (%): 0% and 0.8%
  Population Membrane Permeable-Phenotype (%): 6.52% and 3.25%
  Population Mitochondria Different-Phenotype (%): 18.34% and 27.92%
  Population Mitotic Cells (%): 92.31% and 86.81%
  Population Normal (%): 100% and 99.2%
  Population Pyknosed Nuclei (%): 12.45% and 36.55%
[6]
  Population Apoptotic (%): 39.87% and 62.5%
  Population Fragmented Nuclei (%): 2.24% and 6.98%
  Population Healthy Nuclei (%): 66.53% and 24.81%
  Population Hoechst High Intensity Objects (%): 0.2% and 0%
  Population Membrane Permeable-Phenotype (%): 3.37% and 9.38%
  Population Mitochondria Different-Phenotype (%): 77.3% and 65.62%
  Population Mitotic Cells (%): 60.13% and 37.5%
  Population Normal (%): 99.8% and 100%
  Population Pyknosed Nuclei (%): 31.22% and 68.22%
